Several values for one entry are separate records, joined by “and”; a condition that tells them apart may be missing. Identical values can stand only once.
Assays:
[1] = In vivo blood glucose was determined in obese, hyperglycemic, hyperinsulinemic, insulin-resistant KKAy mice after a dose of 500 mg/kg for 4 days; assay type: functional, Mus musculus
[2] = target: Creatine kinase M-type (Homo sapiens) (UniProt P06732); test: Reaction rate of creatine kinase was determined (relative to creatine)
[3] = tested on: Mus musculus; test: In vivo blood glucose was determined in obese,hyperglycemic,hyperinsulinemic,insulin-resistant KKAy mice after a dose of 500 mg/kg for 4 days; assay type: functional
Procedure, shortened: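 KKAy mice (obese, hyperinsulinemic) grouped into treated and control (n = 6) after pretest glucose on an Alpkem autoanalyzer. Compound given in food at 500 mg/kg for 4 days, then nonfasting blood glucose measured. Result expressed as treated/control (T/C). Wilcoxon rank-sum test applied when T/C < 0.80.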

[4] = tested on: Mus musculus; test: Terminal blood glucose level was determined in ob/ob mice after oral administration for two weeks (control = 226+/-29); assay type: functional
Procedure, shortened: (§1)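 ob/ob mice on Purina 5015 chow, given drug as admixture in milled chow for 14 days. Intake measured from food-bowl weight change. Blood from retro-orbital sinus, heparinized, kept on ice and analyzed promptly. Blood glucose measured before and after treatment. Group sizes 8–15, housed at 21 °C on 12 h light–dark cycle; two-way ANOVA, Student–Newman–Keuls post hoc.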

[5] = organism: Mus musculus; test: Initial body weight was determined in ob/ob mice (control=55+/-1); assay type: functional
[6] = tested on: Mus musculus; test: Terminal body weight was determined in ob/ob mice after oral administration for two weeks (control = 53+/-1); assay type: functional
[7] = tested on: Mus musculus; test: Terminal fat body weight was determined in ob/ob mice after oral administration for two weeks (control = 28+/-0.9); assay type: functional
[8] = tested on: Mus musculus; test: Terminal lean body weight was determined in ob/ob mice after oral administration for two weeks (control = 25+/-1); assay type: functional
[9] = organism: Mus musculus; test: Average daily dose was determined in ob/ob mice(control=0); assay type: functional
[10] = tested on: Mus musculus; test: Average daily food consumption was determined in ob/ob mice after oral administration for two weeks (control = 90+/-3); assay type: functional
[11] = Inhibition of creatine transport was assessed from Percent inhibition of [C14] creatine uptake; assay type: functional; design: concentration or dose not given beside the values; conditions: dose or concentration not given here
[12] = organism: Mus musculus; test: Initial blood glucose level was determined in ob/ob mice (control=228+/-19); assay type: functional; procedure, shortened: as §1
[13] = target: Creatine kinase M-type (Homo sapiens) (UniProt P06732); test: Reaction rate of creatine kinase activity is determined at 100 mM concentration (relative to creatine)
[14] = organism: Mus musculus; test: Average daily dose was determined in ob/ob mice(0); assay type: functional
[15] = tested on: Rhesus monkey; test: Post-prandial plasma insulin was determined in insulin-resistant Rhesus monkeys after a treatment sequence of placebo followed by a dose of 10 mg/kg/day; assay type: functional, organism-based; conditions: Cercopithecidae
Procedure, shortened: (§2)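 Insulin-resistant rhesus monkeys (ovariectomized females, 15–30 years) dosed orally once daily around 8 a.m., drug dissolved in diet orange soda and drunk voluntarily from a syringe tip. Sequence: placebo, 10 mg/kg/day, placebo, 3 mg/kg/day; placebo phases averaged. Meal tolerance test in conscious animals: glucose and insulin after overnight fast and for 3 h after a liquid meal. Insulin by double-antibody RIA (125I-porcine insulin tracer, human insulin standard); repeated-measures ANOVA, Tukey post hoc.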

[16] = tested on: Rhesus monkey; test: Post-prandial plasma insulin was determined in insulin-resistant Rhesus monkeys after a treatment sequence of placebo followed by a dose of 3 mg/kg/day; assay type: functional, organism-based; conditions: Cercopithecidae; procedure, shortened: as §2
[17] = tested on: Rhesus monkey; test: Fasting plasma glucose was determined in insulin-resistant Rhesus monkeys after a treatment sequence of placebo followed by a dose of 3 mg/kg/day; assay type: functional, organism-based; conditions: Cercopithecidae; procedure, shortened: as §2
[18] = tested on: Rhesus monkey; test: Fasting plasma insulin was determined in insulin-resistant Rhesus monkeys after a treatment sequence of placebo followed by a dose of 10 mg/kg/day; assay type: functional, organism-based; conditions: Cercopithecidae
Procedure, shortened: (§3)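 Ovariectomized female rhesus monkeys aged 15–30 y, with fasting insulin and glucose elevated over the colony norm. Compound dissolved in diet orange soda and drunk voluntarily from a syringe once daily at ~8:00 a.m. Sequence: placebo, 10 mg/kg/day, placebo, 3 mg/kg/day; placebo phases averaged. Overnight fast. Insulin by double-antibody RIA (guinea pig anti-human insulin, 125I-porcine insulin tracer, human insulin standard). Repeated-measures ANOVA, Tukey post hoc.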

[19] = tested on: Rhesus monkey; test: Fasting plasma insulin was determined in insulin-resistant Rhesus monkeys after a treatment sequence of placebo followed by a dose of 3 mg/kg/day; assay type: functional, organism-based; conditions: Cercopithecidae; procedure, shortened: as §3
[20] = target: Creatine kinase M-type (Homo sapiens) (UniProt P06732); test: Reaction rate of creatine kinase activity is determined at 1 mM concentration
[21] = target: Creatine kinase M-type (Homo sapiens) (UniProt P06732); test: Reaction rate of creatine kinase was determined at 50 mM concentration (relative to creatine)

Chain of Creatine kinase M-type (Homo sapiens) (P06732 whole entry): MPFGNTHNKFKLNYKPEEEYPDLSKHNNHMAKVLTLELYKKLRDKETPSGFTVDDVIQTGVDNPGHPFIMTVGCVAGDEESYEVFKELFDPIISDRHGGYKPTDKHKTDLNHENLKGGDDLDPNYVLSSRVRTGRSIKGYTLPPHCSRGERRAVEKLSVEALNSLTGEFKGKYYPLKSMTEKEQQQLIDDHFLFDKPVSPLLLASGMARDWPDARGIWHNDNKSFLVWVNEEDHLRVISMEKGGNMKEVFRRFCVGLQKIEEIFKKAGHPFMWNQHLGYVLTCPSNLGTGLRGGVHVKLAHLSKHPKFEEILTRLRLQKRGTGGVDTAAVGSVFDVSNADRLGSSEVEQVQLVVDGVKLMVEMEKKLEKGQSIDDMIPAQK

| SMILES | MISS T/C [1] | further results |
| --- | --- | --- |
| Nc1nncc(O)n1 | 0.98 | – |
| NNC(=NCCCC(=O)O)NN | 0.93 | – |
| CC1=NN=C(NCC(=O)O)NN1 | 0.97 | – |
| Cl.Cl.N=C(N)CNCCC(=O)O | 0.96 | – |
| CCCCCC/C(=N\N=C(N)N)C(=O)O | 0.73 | – |
| N=C(N)/N=C(\N)NCCCC(=O)O | 1.05 | – |
| N=C(N)/N=C(\N)NCCS(=O)O | 0.92 | – |
| N=C(N)N/N=C(/C(=O)O)c1ccccc1 | 1.04 | – |
| N/C(=N/NCC(=O)O)N/N=C/c1ccccc1 | 0.89 | – |
| N=C(N)/N=C(\N)NCC(=O)O | 1.01 | – |
| CC(C)NNC(=N)NNCC(=O)O | 0.9 | – |
| NC(=O)NNC(=NCC(=O)O)NNC(N)=O | 0.86 | – |
| N/N=C(/NCC(=O)O)Nc1cc[nH]n1 | 0.89 | – |
| N=C(NN)NCCC(=O)O | 0.83 | – |
| Cc1cc(C)n(NC(=NCC(=O)O)Nn2nc(C)cc2C)n1 | 1 | – |
| CN(C)CCNC(=NCC(=O)O)NCCN(C)C | 0.95 | – |
| CC(C)(C)OC(=O)NCC/N=C(\NN)NCC(=O)O | 0.81 | – |
| C[C@@H](N=C(NN)NN)C(=O)O | 0.66 | – |
| CN1NC(=O)CN=C1NN | 1.16 | – |
| N=C(NN)NNCC(=O)O | – | Reaction rate [2]: 0; blood glucose treated/control ratio [3]: 0.69; Blood glucose [4]: <85 mg/dL; Body weight [5]: 52 g; Body weight [6]: <43 g; Body weight [7]: <20 g; Body weight [8]: <22 g; Dose [9]: 406 mg/kg; Food intake [10]: 81 g/kg; inhibition [11]: 26%; Blood glucose [12]: 226 mg/dL |
| N=C(NN)NCCCC(=O)O | 1.14 | – |

| SMILES | MISS T/C [1] | further results |
| --- | --- | --- |
| CNC(=N)N/N=C/C(=O)O | 0.94 | – |
| CC(C)[C@H](N=C(NN)NN)C(=O)O | 0.56 | – |
| Cl.NC1=NC(=O)CNN1 | 1.08 | – |
| N=C(NCCN)NCC(=O)O | 0.99 | – |
| N/N=C(/NCC(=O)O)NNC(N)=O | 0.86 | – |
| Cl.Cl.NCC(CN)CCC(=O)O | 0.84 | – |
| NNC(=NCC(=O)O)NN | – | Reaction rate [2]: 0.1; blood glucose treated/control ratio [3]: 0.23; inhibition [11]: 88% |
| N=C(N)N/N=C/C(=O)O | <0.52 | – |
| O=C(O)CN=C(NCCO)NCCO | 1.07 | – |
| Nc1nncn1NCC(=O)O | 0.96 | – |
| COC(=O)CC/N=C(\N)C(=N)N.Cl.Cl | 1 | – |
| Cl.Cl.N=C(N)C(=N)NCCC(=O)O | 1.1 | – |
| N=C(N)N/N=C(\Cc1ccccc1)C(=O)O | 0.68 | – |
| N/N=C(/NCC(=O)O)NNc1ccccn1 | 0.91 | – |
| COC(=O)CNN=C(N)N.Cl | 1.12 | – |
| Cl.Cl.N/C(CNCCC(=O)O)=N\O | 1 | – |
| Nc1nccn1NCC(=O)O | 0.99 | – |
| COC(=O)/C=N/N=C(N)N | 1.16 | – |
| COC(=O)NNC(=NCC(=O)O)NNC(=O)OC | 0.92 | – |
| CN(/N=C/C(=O)O)C(=N)N | 0.95 | – |
| CN(NC(=NCC(=O)O)NN(C)C(=O)OC(C)(C)C)C(=O)OC(C)(C)C | 0.85 | – |

| SMILES | MISS T/C [1] | further results |
| --- | --- | --- |
| CCOC(=O)CC/N=C(\N)N=C(N)N.Cl.Cl | 1.06 | – |
| N=C(N)NNC(Cc1ccccc1)C(=O)O (stereo not drawn) | 0.87 | – |
| C/C(=N\N=C(N)N)C(=O)O.Cl | 0.9 | – |
| N=C(N)NNC(C(=O)O)c1ccccc1 (stereo not drawn) | 1.11 | – |
| NN1CCNN=C1NCC(=O)O | 0.77 | – |
| Cl.Cl.N/C(CNCC(=O)O)=N\O | 0.88 | – |
| CC(C)(C)OC(=O)NNC(=NCC(=O)O)NNC(=O)OC(C)(C)C | 0.86 | – |
| Cl.O=C(O)/C=N/Nc1ccccn1 | <0.73 | – |
| N/C(=N/CC(=O)O)NO | 1.06 | – |
| Cl.Cl.N=C(N)CNCC(=O)O | 1.18 | – |
| N/N=C(\NN)N[C@@H](Cc1ccccc1)C(=O)O | 0.88 | – |
| N=C(N)NCC(=O)O [GUANIDINO ACETATE] | <0.62 | – |
| O=C(O)CNC1=NNC(=O)NN1 | 1.04 | – |
| CC/C(=N\N=C(N)N)C(=O)O.Cl | 0.77 | – |
| N=C(N)NNCCC(=O)O | 1.11 | – |
| CC(=O)NNC(=NCC(=O)O)NNC(C)=O | 0.84 | – |
| N=C(N)NCCC(=O)O [OMPENACLID] | – | Reaction rate [13]: 2.4; Dose [14]: 377 mg/kg; Blood glucose [4]: 147 mg/dL; Body weight [5]: 54 g; Body weight [6]: 48 g; Body weight [7]: <24 g; Body weight [8]: 24 g; Food intake [10]: 75 g/kg; inhibition [11]: 97%; Blood glucose [12]: 229 mg/dL |
| Cl.Cl.N=C(CN)NCC(=O)O | 0.95 | – |
| NNC(=NCCC(=O)O)NN | 0.78 | – |
| C[C@H](N=C(NN)NN)C(=O)O | 0.57 | – |
| CN(C)/N=C(\NN)NCC(=O)O | 0.8 | – |

| SMILES | MISS T/C [1] | further results |
| --- | --- | --- |
| N/C(=N\N=C\C(=O)O)N/N=C/C(=O)O | 0.88 | – |
| N/N=C(/NCC(=O)O)NN1CCOCC1 | 1 | – |
| NNc1nncc(O)n1 | 0.84 | – |
| Cl.NCCNC(=NCC(=O)O)NCCN | 0.86 | – |
| N=C(N)N(N)CC(=O)O | 1.04 | – |
| N/N=C(\NN)N[C@H](C(=O)O)c1ccccc1 | 1.06 | – |
| N/N=C(\N)N(N)CC(=O)O | – | Reaction rate [2]: 0; blood glucose treated/control ratio [3]: <0.43; AUC [15]: 30 mU min dl-1; AUC [16]: 38 mU min dl-1; Plasma glucose [17]: 81 mg/dL and < 64 mg/dL; Plasma insulin [18]: 35 uU ml-1; Plasma insulin [19]: 41 uU ml-1; Blood glucose [4]: <57 mg/dL; Body weight [5]: <59 g; Body weight [6]: <44 g; Body weight [7]: <22 g; Body weight [8]: <22 g; Dose [9]: 26 mg/kg; Food intake [10]: <52 g/kg; Blood glucose [12]: 228 mg/dL |
| O=C(O)/C=N/NC1=NCCN1 | 1.01 | – |
| N=C(N)C(=N)NCC(=O)O | 1.08 | – |
| N/N=C(\NCCO)NCC(=O)O | 1.01 | – |
| Cl.Cl.N=C(CN)NCCC(=O)O | 0.97 | – |
| CN(CC(=O)O)C(=N)N | – | Reaction rate [20]: 100; inhibition [11]: 92% |
| CC(C)(C)OC(=O)NCCNC(=NCC(=O)O)NCCNC(=O)OC(C)(C)C | 0.9 | – |
| N=C(N)NNCC(=O)O | – | Reaction rate [21]: 0.24; blood glucose treated/control ratio [3]: <0.61; inhibition [11]: 36% |
| N=C(NN)NCC(=O)O | 0.51 | Blood glucose [4]: 97 mg/dL; Body weight [5]: 52 g; Body weight [6]: 46 g; Body weight [7]: 23 g; Body weight [8]: 23 g; Dose [9]: 436 mg/kg; Food intake [10]: 87 g/kg; Blood glucose [12]: 227 mg/dL |
| Cl.NNC1=NC(=O)CNN1 | 1 | – |
| CCC(NN=C(N)N)C(=O)O (stereo not drawn) | 1.08 | – |
| CC(C)=NNC(=N)NNCC(=O)O | 0.98 | – |
| N=C(N)/N=C(\N)NCCC(=O)O | 0.88 | – |
